In ChEMBL document CHEMBL6182837, “Discovery and biological evaluation of nitrofuranyl-pyrazolopyrimidine hybrid conjugates as potent antimicrobial agents targeting Staphylococcus aureus and methicillin-resistant S. aureus” (RSC Med Chem, 2025):
≈ marks a conversion by molar mass, not a printed value. Calls of active or inactive are those of the source. No cut-off for these calls is given here.

Columns and labels:
Staphylococcus aureus [1] = assay: Antibacterial activity against Staphylococcus aureus ATCC 29213 incubated for 24 hrs by Alamar blue staining based microdilution method; type: functional
Staphylococcus aureus [2] = assay: Antibacterial activity against methicillin-resistant Staphylococcus aureus ATCC 15187 incubated for 24 hrs by Alamar blue staining based microdilution method; type: functional
Escherichia coli = assay: Antibacterial activity against Escherichia coli ATCC 25922 incubated for 24 hrs by Alamar blue staining based microdilution method; type: functional
[3] = Cytotoxicity in human HepG2 cells incubated for 24 hrs by MTT assay; type: toxicity, cell-based
Method in brief: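 HepG2 cells, 1 × 10^4 per well in DMEM/10% FBS, 24 h attachment; compounds 200 to 0.19 μg ml−1 for 24 h at 37 °C, 5% CO2; MTT 2.5 mg ml−1 for 3 h, formazan in DMSO, OD 570 nm; doxorubicin 10 μM control.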

Staphylococcus aureus [4] = assay: Antibacterial activity against Ciprofloxacin-sensitive Staphylococcus aureus […] by Alamar blue staining based analysis; type: functional
Staphylococcus aureus [5] = assay: Antibacterial activity against Staphylococcus aureus SA-1199B overexpressing NorA by Alamar blue staining based analysis; type: functional
Staphylococcus aureus [6] = assay: Antibacterial activity against Staphylococcus aureus SA-K2191 overexpressing MsrA by Alamar blue staining based analysis; type: functional
Staphylococcus aureus [7] = assay: Antibacterial activity against Staphylococcus aureus SA-K2192 overexpressing TetK by Alamar blue staining based analysis; type: functional
Staphylococcus aureus [8] = assay: Induction of morphological disruption in Staphylococcus aureus ATCC 29213 at 1 to 2 times MIC incubated for 2 to 6 hrs by SEM analysis; type: functional, organism-based; settings: time 2-6 hrs
Method in brief: (§1)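 Bacteria incubated for 2 h and 6 h at 1×, 2× and 4× MIC, with vancomycin and daptomycin at 1× and 2× MIC and untreated cells; cell morphology imaged by scanning electron microscopy.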

Staphylococcus aureus [9] = assay: Induction of morphological disruption in methicillin-resistant Staphylococcus aureus ATCC 15187 at 1 to 2 times MIC incubated for 2 to 6 hrs by SEM analysis; type: functional, organism-based; settings: time 2-6 hrs; method in brief: as §1

Compound	MIC (Staphylococcus aureus [1]) [µg/mL]	MIC (Staphylococcus aureus [2]) [µg/mL]	MIC (Escherichia coli)	IC50 at 24 h [3] [µg/mL]	MIC (Staphylococcus aureus [4]) [µg/mL]	MIC (Staphylococcus aureus [5]) [µg/mL]	MIC (Staphylococcus aureus [6]) [µg/mL]	MIC (Staphylococcus aureus [7]) [µg/mL]	Activity (Staphylococcus aureus [8])	Activity (Staphylococcus aureus [9])
CCCc1nn(C)c2c(Nc3ccccc3O)nc(-c3ccc([N+](=O)[O-])o3)nc12	0.5 (≈ 1.27 µM)	1 (≈ 2.54 µM)	inactive	> 50	–	–	–	–	–	–
CCCc1nn(C)c2c(NCc3ccncc3)nc(-c3ccc([N+](=O)[O-])o3)nc12	1 (≈ 2.54 µM)	1 (≈ 2.54 µM)	inactive	> 50	–	–	–	–	–	–
CCCc1nn(C)c2c(NCc3ccc(OC)c(F)c3)nc(-c3ccc([N+](=O)[O-])o3)nc12	> 32	> 32	inactive	> 50	–	–	–	–	–	–
CCCc1nn(C)c2c(N3CCC(c4ccccc4)CC3)nc(-c3ccc([N+](=O)[O-])o3)nc12	> 32	> 32	inactive	> 50	–	–	–	–	–	–
CCCc1nn(C)c2c(N3CCCCC3)nc(-c3ccc([N+](=O)[O-])o3)nc12	> 32	> 32	inactive	> 50	–	–	–	–	–	–
CCCc1nn(C)c2c(NCCCCO)nc(-c3ccc([N+](=O)[O-])o3)nc12	4 (≈ 10.7 µM)	0.25 (≈ 0.668 µM)	inactive	> 50	–	–	–	–	–	–
CCCc1nn(C)c2c(N3CCN(c4ccncc4)CC3)nc(-c3ccc([N+](=O)[O-])o3)nc12	1 (≈ 2.23 µM)	0.25 (≈ 0.557 µM)	inactive	> 50	–	–	–	–	–	–
CCCc1nn(C)c2c(N3CCN(C)CC3)nc(-c3ccc([N+](=O)[O-])o3)nc12	> 32	> 32	inactive	> 50	–	–	–	–	–	–
CCCc1nn(C)c2c(Nc3ccc(C(F)(F)F)cc3)nc(-c3ccc([N+](=O)[O-])o3)nc12	> 32	> 32	inactive	> 50	–	–	–	–	–	–
CCCc1nn(C)c2c(NCCCN3CCOCC3)nc(-c3ccc([N+](=O)[O-])o3)nc12	> 32	> 32	inactive	> 50	–	–	–	–	–	–
CCCc1nn(C)c2c(NCCCO)nc(-c3ccc([N+](=O)[O-])o3)nc12	4 (≈ 11.1 µM)	2 (≈ 5.55 µM)	inactive	> 50	–	–	–	–	–	–
CCCc1nn(C)c2c(Nc3ccc(Cl)cc3)nc(-c3ccc([N+](=O)[O-])o3)nc12	> 32	> 32	inactive	> 50	–	–	–	–	–	–
CCCc1nn(C)c2c(N3CCC(CO)CC3)nc(-c3ccc([N+](=O)[O-])o3)nc12	> 32	> 32	inactive	> 50	–	–	–	–	–	–
CCCc1nn(C)c2c(Nc3ccc(F)cc3)nc(-c3ccc([N+](=O)[O-])o3)nc12	8 (≈ 20.2 µM)	0.25 (≈ 0.631 µM)	inactive	> 50	–	–	–	–	–	–
CCCc1nn(C)c2c(NCCCCCO)nc(-c3ccc([N+](=O)[O-])o3)nc12	4 (≈ 10.3 µM)	0.5 (≈ 1.29 µM)	inactive	38.1 (≈ 98.1 µM)	–	–	–	–	–	–
CCCc1nn(C)c2c(NCCN3CCCCC3)nc(-c3ccc([N+](=O)[O-])o3)nc12	> 32	> 32	inactive	> 50	–	–	–	–	–	–
CCCc1nn(C)c2c(NCCN3CCOCC3)nc(-c3ccc([N+](=O)[O-])o3)nc12	> 32	> 32	inactive	> 50	–	–	–	–	–	–
CCCc1nn(C)c2c(NCc3cccnc3)nc(-c3ccc([N+](=O)[O-])o3)nc12	8 (≈ 20.3 µM)	4 (≈ 10.2 µM)	inactive	> 50	–	–	–	–	–	–
CCCc1nn(C)c2c(NCc3ccccc3)nc(-c3ccc([N+](=O)[O-])o3)nc12	> 32	> 32	inactive	> 50	–	–	–	–	–	–
CCCc1nn(C)c2c(N3CCN(c4cccc(O)c4)CC3)nc(-c3ccc([N+](=O)[O-])o3)nc12	> 32	> 32	inactive	> 50	–	–	–	–	–	–

Compound	MIC (Staphylococcus aureus [1]) [µg/mL]	MIC (Staphylococcus aureus [2]) [µg/mL]	MIC (Escherichia coli)	IC50 at 24 h [3] [µg/mL]	MIC (Staphylococcus aureus [4]) [µg/mL]	MIC (Staphylococcus aureus [5]) [µg/mL]	MIC (Staphylococcus aureus [6]) [µg/mL]	MIC (Staphylococcus aureus [7]) [µg/mL]	Activity (Staphylococcus aureus [8])	Activity (Staphylococcus aureus [9])
CCCc1nn(C)c2c(Nc3cccc(O)c3)nc(-c3ccc([N+](=O)[O-])o3)nc12	4 (≈ 10.1 µM)	1 (≈ 2.54 µM)	inactive	> 50	–	–	–	–	–	–
CCCc1nn(C)c2c(NCc3ccc(OC)cc3)nc(-c3ccc([N+](=O)[O-])o3)nc12	> 32	> 32	inactive	> 50	–	–	–	–	–	–
CCCc1nn(C)c2c(N3CCOCC3)nc(-c3ccc([N+](=O)[O-])o3)nc12	> 32	> 32	inactive	> 50	–	–	–	–	–	–
CCCc1nn(C)c2c(=O)[nH]c(-c3ccc([N+](=O)[O-])o3)nc12	8 (≈ 26.4 µM)	8 (≈ 26.4 µM)	inactive	> 50	–	–	–	–	–	–
CCCc1nn(C)c2c(N3CCN(c4ccccc4O)CC3)nc(-c3ccc([N+](=O)[O-])o3)nc12	> 32	> 32	inactive	> 50	–	–	–	–	–	–
CCCc1nn(C)c2c(Nc3ccc(OC(F)(F)F)cc3)nc(-c3ccc([N+](=O)[O-])o3)nc12	> 32	> 32	inactive	> 50	–	–	–	–	–	–
O=C(O)c1cn(C2CC2)c2cc(N3CCNCC3)c(F)cc2c1=O [CIPROFLOXACIN]	0.25 (≈ 0.754 µM)	–	–	–	0.25 (≈ 0.754 µM)	4.14 (≈ 12.5 µM)	4.14 (≈ 12.5 µM)	0.25 (≈ 0.754 µM)	–	–
CCCc1nn(C)c2c(Nc3ccc(Br)cc3)nc(-c3ccc([N+](=O)[O-])o3)nc12	> 32	> 32	inactive	> 50	–	–	–	–	–	–
CCCc1nn(C)c2c(Nc3cccc(F)c3)nc(-c3ccc([N+](=O)[O-])o3)nc12	> 32	4 (≈ 10.1 µM)	inactive	38.9 (≈ 98 µM)	–	–	–	–	–	–
CCCc1nn(C)c2c(NCCO)nc(-c3ccc([N+](=O)[O-])o3)nc12	> 32	8 (≈ 23.1 µM)	inactive	> 50	–	–	–	–	–	–
CCCc1nn(C)c2c(N3CCCC3)nc(-c3ccc([N+](=O)[O-])o3)nc12	> 32	> 32	inactive	> 50	–	–	–	–	–	–
CCCc1nn(C)c2c(NC3CCOCC3)nc(-c3ccc([N+](=O)[O-])o3)nc12	> 32	> 32	inactive	> 50	–	–	–	–	–	–
CCCc1nn(C)c2c(N3CCC(O)CC3)nc(-c3ccc([N+](=O)[O-])o3)nc12	16 (≈ 41.4 µM)	0.5 (≈ 1.29 µM)	inactive	> 50	–	–	–	–	–	–
CCCc1nn(C)c2c(Nc3ccc(OC)cc3)nc(-c3ccc([N+](=O)[O-])o3)nc12	> 32	> 32	inactive	> 50	–	–	–	–	–	–
CCCc1nn(C)c2c(NCCCCCCO)nc(-c3ccc([N+](=O)[O-])o3)nc12	32 (≈ 79.5 µM)	2 (≈ 4.97 µM)	inactive	> 50	–	–	–	–	–	–
CCCc1nn(C)c2c(Nc3ccncc3)nc(-c3ccc([N+](=O)[O-])o3)nc12	0.5 (≈ 1.32 µM)	4 (≈ 10.5 µM)	4 µg/mL (≈ 10.5 µM)	> 50	–	–	–	–	–	–
CCCCCCCCCC(=O)N[C@@H](Cc1c[nH]c2ccccc12)C(=O)N[C@@H](CC(N)=O)C(=O)N[C@@H](CC(=O)O)C(=O)N[C@@H]1C(=O)NCC(=O)N[C@@H](CCCN)C(=O)N[C@@H](CC(=O)O)C(=O)N[C@H](C)C(=O)N[C@@H](CC(=O)O)C(=O)NCC(=O)N[C@H](CO)C(=O)N[C@@H]([C@@H](C)CC(=O)O)C(=O)N[C@@H](CC(=O)c2ccccc2N)C(=O)O[C@@H]1C	–	–	–	–	–	–	–	–	Active	Active
CCCc1nn(C)c2c(N3CCC(=O)CC3)nc(-c3ccc([N+](=O)[O-])o3)nc12	> 32	16 (≈ 41.6 µM)	inactive	> 50	–	–	–	–	–	–
CCCc1nn(C)c2c(N3CCC(CCO)CC3)nc(-c3ccc([N+](=O)[O-])o3)nc12	> 32	> 32	inactive	> 50	–	–	–	–	–	–
